Molecular target: Histamine H3 receptor (Rattus norvegicus, UniProt Q9QYN8)
Assay: Affinity for histamine H3 receptor in rat cerebral cortex.
Summary of the method: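 Affinity for the H3 receptor measured in an in vitro binding assay by displacement of the radioligand [3H]R-(α)-methylhistamine.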

Chain of Histamine H3 receptor (Q9QYN8 whole entry): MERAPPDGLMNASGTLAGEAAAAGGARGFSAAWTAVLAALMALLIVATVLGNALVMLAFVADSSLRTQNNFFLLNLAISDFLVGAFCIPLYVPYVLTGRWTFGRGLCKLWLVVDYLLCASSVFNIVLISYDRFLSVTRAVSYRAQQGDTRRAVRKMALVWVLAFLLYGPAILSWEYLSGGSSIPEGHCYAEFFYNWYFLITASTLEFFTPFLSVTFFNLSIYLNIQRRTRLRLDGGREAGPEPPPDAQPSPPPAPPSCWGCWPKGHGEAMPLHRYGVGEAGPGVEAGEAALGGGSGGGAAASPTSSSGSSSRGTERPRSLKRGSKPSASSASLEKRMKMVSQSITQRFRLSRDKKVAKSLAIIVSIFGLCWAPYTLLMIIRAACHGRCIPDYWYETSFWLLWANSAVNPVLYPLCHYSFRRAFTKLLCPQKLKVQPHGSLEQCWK

Row | Structure (SMILES) | Ki
1 | N[C@H](COCc1ccccc1)Cc1c[nH]cn1 | 50.1 nM
2 | N[C@H](COCC1CCCCC1)Cc1c[nH]cn1 | 12.6 nM
3 | Ic1ccc(COCCCc2c[nH]cn2)cc1 [Iodoproxyfan] | 0.126 nM
4 | N[C@@H](CO)Cc1c[nH]cn1 | 1250 nM
5 | COC[C@@H](N)Cc1c[nH]cn1 | 1250 nM
6 | N[C@H](COCc1ccc(Br)cc1)Cc1c[nH]cn1 | 79.4 nM
7 | N[C@@H](COCC1CCCCC1)Cc1c[nH]cn1 | 158 nM

Other lines, results leading:

Row | Ki | Structure (SMILES)
8 | 199 nM | N[C@@H](COCc1ccc(Br)cc1)Cc1c[nH]cn1
9 | 251 nM | N[C@H](COCc1ccc(I)cc1)Cc1c[nH]cn1
10 | 3.16 nM | c1ccc(COCCCc2c[nH]cn2)cc1 [proxifan]
11 | 316 nM | N[C@@H](COCc1ccccc1)Cc1c[nH]cn1
12 | 199 nM | N[C@@H](COCc1ccc(I)cc1)Cc1c[nH]cn1
13 | 251 nM | N[C@H](CO)Cc1c[nH]cn1 [HISTIDINOL]
